# Screens from PubChem BioAssay.
# CHO parental Ca – counter-screen for OX1R antagonists: effect in parental CHO cells; parental CHO-K1, ATP-induced calcium, Fluo-8 fluorescence; inhibition, % at 5.6 µM; 0.63% of 330,000 active;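 active = inhibition above that plate's mean sample inhibition plus 3 SD, cut at about 26% in these data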;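 also: 0% = ATP-challenged DMSO wells and 100% = DMSO wells without ATP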
#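 Test system: untransfected parental CHO cell line; also added: ATP stimulus; dosing: 5.6 µM, single dose; signal: calcium-sensitive Fluo-8 fluorescence; measure: percent inhibition of ATP-evoked calcium rise, normalized to controls; benchmarks: low control ATP plus DMSO, high control DMSO only; replication: one well per compound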
# TAAR1 agonist – agonists of human TAAR1; Q96RJ0; CHO RD-HGA16 TAAR1, Fluo-8 calcium fluorescence; vehicle wells 0%, saturating PEA agonist 100%; activation, % at 3 µM; 0.99% of 360,000 active; AID 624467;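 active = activation above the mean activation of all test compounds in the run plus 3 SD, cut at about 38% in these data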
#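 Test system: RD-HGA16 (CHO) cells co-expressing Gα16 and hTAAR1; dosing: one-point dosing at 3 µM (nominal); timing: 17-24 h seeding, 75 min 37 °C dye, 30 min RT; signal: kinetic Fluo-8 calcium fluorescence; read-out basis: % activation relative to PEA EC100 response; controls: DMSO and PEA EC100; replicates: n 1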
# OX1R antag-1 – blocks the human orexin 1 receptor | O43613 | CHO/OX1R cells, Fluo-8 calcium fluorescence, orexin A | inhibition, % at 5 µM | 0.43% of 330,000 active | AID 434989;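 active = inhibition above its plate's threshold, mean inhibition of all tested compounds on the plate plus 3 SD, cut at about 37% in these data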;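 also: 0% = orexin A challenge wells and 100% = SB-334867-A antagonist wells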
# Target sequence (O43613 whole entry, looked up): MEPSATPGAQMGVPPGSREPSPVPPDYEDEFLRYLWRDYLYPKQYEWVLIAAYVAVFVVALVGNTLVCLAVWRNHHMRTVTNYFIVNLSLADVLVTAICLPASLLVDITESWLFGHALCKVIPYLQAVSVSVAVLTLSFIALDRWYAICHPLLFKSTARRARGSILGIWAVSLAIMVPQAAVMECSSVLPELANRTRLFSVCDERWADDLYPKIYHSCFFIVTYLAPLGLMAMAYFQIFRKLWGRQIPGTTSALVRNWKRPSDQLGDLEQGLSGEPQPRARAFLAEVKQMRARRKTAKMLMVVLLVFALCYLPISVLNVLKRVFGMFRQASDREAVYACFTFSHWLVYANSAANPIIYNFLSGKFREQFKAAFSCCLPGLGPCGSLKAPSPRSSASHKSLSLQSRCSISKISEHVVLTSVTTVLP
# OX1R antag-2 – OX1R (human) antagonism | O43613 | OX1R-expressing cells, FRET antagonist read-out | inhibition, % at 6.6 µM | 1.8% of 330,000 active; in the data active = inhibition mostly above about 38%, no sharp cut-off; inactive = mostly below about 40%;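 also: 0% = agonist challenge alone and 100% = reference antagonist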
# TAAR1 antag – human TAAR1 antagonism | 1.5% of 360,000 active | inhibition, % at 3 µM | Q96RJ0 | CHO RD-HGA16 TAAR1, Fluo-8 calcium fluorescence, antagonist | AID 624466;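 active = inhibition above a per-plate cutoff, the mean inhibition of test compounds on that plate plus 3 SD, cut at about 49% in these data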;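 also: 0% = DMSO plus EC80 beta-PEA response and 100% = DMSO alone without agonist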
#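 test system = CHO RD-HGA16 cells bearing hTAAR1 | replication = singlicate | controls = DMSO-only wells and EC80 β-PEA-stimulated wells | reagent = EC80 β-phenethylamine stimulus | read-out basis = percent inhibition of PEA-evoked calcium signal, max/basal emission ratio | schedule = seeding 17-24 h prior, 75-min 37 °C, 30-min RT dye loading | signal = kinetic Fluo-8 calcium fluorescence measurement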
# OX1R Fluo8 conf – confirmation of human orexin 1 receptor antagonists; shares compounds with OX1R antag-1; CHO/OX1R cells, orexin A calcium Fluo-8 fluorescence; inhibition, % at 5 µM; 38% of 1,100 active; AID 492963; in the data active = inhibition above about 29%;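 also: 0% = agonist challenge alone and 100% = reference antagonist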
# CHO Ca counter – signal in parental CHO cells, OX1R antagonist counter-screen | shares compounds with OX1R antag-1 | parental CHO-K1, ATP-induced calcium, Fluo-8 fluorescence | inhibition, % at 5.6 µM | 9.3% of 1,100 active | AID 492965;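 active = inhibition above a per-plate limit, the mean inhibition of that plate's test compounds plus 3 SD, cut at about 25% in these data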;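 also: 0% = ATP challenge with DMSO and 100% = DMSO without ATP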
# Starred values were filed as active, the others as inactive; . = no result given. Only some compounds are listed: those with a hit (about 4% of all), similar ones and a draw of the others.
SMILES,CHO parental Ca,TAAR1 agonist,OX1R antag-1,OX1R antag-2,TAAR1 antag,OX1R Fluo8 conf,CHO Ca counter
N#Cc1ccc(C(=O)NCC2CCN(C(=O)C(=O)c3cccs3)CC2)cc1,.,1,.,.,-20,.,.
COc1ccc(-c2coc3c(C(=O)Nc4ccc(OC)nc4)cccc23)c(C)c1,.,1,.,.,28,.,.
CCN(c1ccccc1)S(=O)(=O)c1ccc(Cl)c(NC(=O)COC(=O)C2CC2C)c1 (stereo not drawn),10,6,27,17,7,-5,-8
CCCCNc1ncnc2c1cnn2Cc1ccc(Cl)cc1,-22,3,-30,-2,10,.,.
Cc1ccc(C)n1-c1nn(S(=O)(=O)c2cccc3cccnc23)c2cccc(F)c12,-19,10,39*,71,4,30*,-8
O=C(Nc1cc(S(=O)(=O)N2CCOCC2)ccc1N1CCCC1)C1COc2ccccc2O1 (stereo not drawn),-18,2,-16,19,-21,.,.
Cc1cccc(NS(=O)(=O)c2cc3c4c(c2)C(C)C(=O)N4CCC3)c1 (stereo not drawn),-13,0,29,33,-28,1,-5
CC1Cc2cccc3c(O)c(C(=O)c4nn[nH]n4)c(=O)n1c23 (stereo not drawn),-1,1,-20,2,-16,.,.
CNc1snc(C)c1C(=O)OCC(=O)c1ccc(Cl)cc1,2,5,37,19,17,16,45*
Cc1sc(NC(=O)CN2CCOCC2)nc1-c1ccc2c(c1)CCN2S(=O)(=O)c1ccccc1,22,21,42,20,30,18,28*
N#Cc1ccc(S(=O)(=O)NCC2CCN(C(=O)C(=O)c3cc4ccccc4o3)CC2)cc1,.,6,.,.,-8,.,.
Cc1[nH]n(-c2ccccc2)c(=S)c1C=Nc1ccc([N+](=O)[O-])cc1,27,19,36,18,-6,.,.
O=C1OC(/C=C/c2ccccc2)=NC/1=C\c1cccnc1,6,0,50*,23,8,4,1
COc1cc(OC)cc(C(=O)N[C@H](C(=O)Nc2cccc(S(=O)(=O)N3CCCC3)c2)C(C)C)c1,-14,0,-25,6,-25,.,.
COc1ccccc1/C=C/C(=O)NC(=S)N1CCN(C)CC1,.,4,.,.,18,.,.
COc1ccc(NC(=S)N(CCc2ccncc2)C(C)C)cc1Cl,.,5,.,.,9,.,.
O=C1N[C@@H](c2ccccc2)COC(=O)[C@@H](Cc2ccc(F)cc2)C/C=C\C[C@@H]1CC(=O)N(CCO)Cc1ccccc1,11,39*,58,20,77*,63*,2
C=CCn1c(NCCc2ccccc2)nc2c1c(=O)n(C)c(=O)n2C,12,12,31,16,12,10,13
COC(=O)c1c(NC(=O)COC(=O)c2ccc(Cl)nc2)sc(C)c1C,-9,0,-6,8,-3,.,.
CC1(C)CC(=O)C(N=Nc2cccc(S(=O)(=O)N3CCOCC3)c2)=C(O)C1,2,1,-5,1,-19,.,.
Cc1cccc(N(CC(=O)NCCSc2nc3ccccc3s2)S(=O)(=O)c2ccccc2)c1,-14,.,-44,13,.,.,.
Cc1cc(C(C)(C)C)oc1C(=O)N(CC(=O)NC1CCCC1)c1cccc(C(F)(F)F)c1,-8,.,56*,30,.,14,-3
[O-][n+]1onc2c1CCc1nnccc1-2,-2,6,-7,19,11,.,.
COC(=O)CCN(C(=O)c1ccc([N+](=O)[O-])cc1)c1ccccn1,-35,11,-71,34,-22,.,.
CCOC(=O)c1ccccc1NC(=O)c1ccccc1SC,5,15,53*,7,-4,-15,-20
Cc1ccc(S(=O)(=O)c2cc3c(=O)n4ccccc4nc3n(CCCN3CCOCC3)c2=N)cc1C,-25,-4,-18,26,-13,.,.
Nc1[nH]c(C(=O)c2ccc(Br)cc2)c(-c2cccc3ccccc23)c1C(=O)NCCc1c[nH]c2ccccc12,.,3,.,.,-24,.,.
